Data set [1] deals with Staphylococcus aureus. The data set can be described thus: Antibacterial activity against glycopeptide-intermediate Staphylococcus aureus NRS 19 assessed as growth inhibition after 24 hrs by CLSI twofold serial broth microdilution method. Format: functional. The following applies: NRS 19, 24 h. In short, it runs like this:
(§1)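 CLSI-standard twofold serial broth microdilution; MIC read-out in μg/mL, with vancomycin tested alongside as reference antibiotic.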
(In broth dilution the organism is exposed to a series of concentrations in liquid medium.)

Data set [2] in a line: Cytotoxicity against human HepG2 cells after 24 hrs by resazurin assay. Format: cell-based. (In general: Resazurin is reduced to fluorescent resorufin, in cell work by metabolically active cells.)
The test system of data set [3] is Staphylococcus aureus. The data set can be described thus: Antibacterial activity against methicillin-resistant Staphylococcus aureus ATCC 43300 assessed as growth inhibition after 24 hrs by CLSI twofold serial broth microdilution method. The class given is functional. The following applies: ATCC 43300, 24 h. In short, it runs like this: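 Read-out was the MIC in μg/mL, determined by twofold serial broth microdilution to CLSI standards.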

The test system of data set [4] is Staphylococcus aureus. As to the kind of experiment: Antibacterial activity against Staphylococcus aureus ATCC 25923 assessed as growth inhibition after 24 hrs by CLSI twofold serial broth microdilution method. Format: functional. Particulars: ATCC 25923, 24 h. In short, it runs like this: as §1
Data set [5] is described as follows: Cytotoxicity against HEK293 cells after 24 hrs by resazurin assay. The class given is cell-based. Particulars: human.

Molecules are shown by their SMILES. ≈ marks a conversion by molar mass, not a printed value. Some results are limits rather than exact numbers.

With `COc1cc(Cl)cc(C=Cc2ccc3ccccc3c2)c1C(=O)O`, the MIC in data set [1] was 128 µg/mL (≈ 378 µM); in data set [3], 64 µg/mL (≈ 189 µM); in data set [4], more than 128 µg/mL. For the same compound, the CC50 at 24 h in data set [2] was found to be 104 µM; in data set [5], 93 µM.
Regarding `Cc1cc(O)c(C(=O)O)c(C=Cc2ccc3ccccc3c2)c1` (mixture of isomers), the MIC in data set [1] is 32 µg/mL; in data set [3] it was 16 µg/mL; in data set [4], 16 µg/mL. Moreover, the CC50 at 24 h turned out to be 30 µM in data set [2] and 52 µM in data set [5].
As to `O=C(O)c1c(O)cccc1CCc1ccccc1`, the CC50 at 24 h in data set [2] and in data set [5] was more than 100 µM throughout.
As to `COc1cc(CCc2ccc3ccccc3c2)cc(OC)c1OC`, the CC50 at 24 h in data set [2] and in data set [5] was more than 100 µM in each case.
As to `CCN(CC)C(=O)c1c(/C=C\c2ccc3ccccc3c2)cc(OC)cc1OC`, the CC50 at 24 h in data set [2] and in data set [5] was more than 100 µM each time.
On to `COc1cc(/C=C/c2ccccc2)cc(OC)c1OC`, for which the CC50 at 24 h in data set [2] was found to be 38.4 µM; in data set [5], 62.6 µM.
Turning to `Oc1cc(CCc2ccccc2)cc(O)c1O`, the CC50 at 24 h in data set [2] is 102 µM; in data set [5], 106 µM.
Turning to `O=C(O)c1c(O)cccc1CCc1ccc2ccccc2c1`, the MIC in data set [1], in data set [3] and in data set [4] was more than 128 µg/mL in each case. In addition, the CC50 at 24 h in data set [2] and in data set [5] was more than 100 µM each time.
With `COc1cc(C=Cc2ccc3ccccc3c2)c(C(=O)O)c(OC)c1`, the MIC in data set [1], in data set [3] and in data set [4] was more than 128 µg/mL in each case. The CC50 at 24 h in data set [2] and in data set [5] was more than 100 µM each time.
With `CCN(CC)C(=O)c1c(O)cccc1CCc1ccc2ccccc2c1`, the CC50 at 24 h in data set [2] and in data set [5] was more than 100 µM throughout.
With `CCN(CC)C(=O)c1c(CCc2ccc3ccccc3c2)cc(OC)cc1OC`, the results for the cytotoxic concentration (CC50) at 24 h in data set [2] and in data set [5] were 59 µM and more than 100 µM, respectively.
As for `O=C(O)c1c(O)cccc1C=Cc1ccc2ccccc2c1` (mixture of isomers), the MIC in data set [1], in data set [3] and in data set [4] was 64 µg/mL throughout. Moreover, the CC50 at 24 h in data set [2] was determined as 71 µM; in data set [5], 97 µM.
In the case of `COc1cccc(C=Cc2ccc3ccccc3c2)c1C(=O)O` (mixture of isomers), the MIC in data set [1], in data set [3] and in data set [4] was more than 128 µg/mL throughout. In addition, the cytotoxic concentration (CC50) at 24 h in data set [2] and in data set [5] was more than 100 µM throughout.
Regarding `COc1cc(/C=C/c2ccc3ccccc3c2)cc(OC)c1OC`, the CC50 at 24 h is 16.8 µM in data set [2] and 23.4 µM in data set [5].
Regarding `CCN(CC)C(=O)c1c(O)cc(O)cc1CCc1ccc2ccccc2c1`, the CC50 at 24 h came to 36.4 µM in data set [2] and 30.6 µM in data set [5].
For the compound `COc1cc(/C=C\c2ccc3ccccc3c2)cc(OC)c1OC` [NAPHTHYLCOMBRETASTATIN], the CC50 at 24 h in data set [2] and in data set [5] was more than 100 µM in each case.
Consider `O=C(O)c1c(O)cc(Cl)cc1CCc1ccc2ccccc2c1`, for which the MIC in data set [1] came out at 128 µg/mL (≈ 392 µM); in data set [3], 16 µg/mL (≈ 49 µM); in data set [4], 16 µg/mL (≈ 49 µM). The CC50 at 24 h in data set [2] and in data set [5] was 35 µM each time.
Take `O=C(O)c1c(O)cc(Cl)cc1C=Cc1ccc2ccccc2c1` (mixture of isomers): the MIC in data set [1], in data set [3] and in data set [4] was 16 µg/mL throughout. The CC50 at 24 h in data set [2] turned out to be 25 µM; in data set [5], 38 µM.
On to `O=C(O)c1c(O)cccc1/C=C/c1ccccc1`, for which the CC50 at 24 h in data set [2] and in data set [5] was more than 100 µM each time.
Turning to `CCN(CC)C(=O)c1c(/C=C/c2ccc3ccccc3c2)cc(OC)cc1OC`, the CC50 at 24 h in data set [2] and in data set [5] was more than 100 µM throughout.
For `COc1cc(C)cc(C=Cc2ccc3ccccc3c2)c1C(=O)O` (mixture of isomers), the MIC in data set [1], in data set [3] and in data set [4] was more than 128 µg/mL in each case. Besides, the figures for the CC50 at 24 h in data set [2] and in data set [5] were 117 µM and 119 µM, respectively.
In the case of `CCN(CC)C(=O)c1c(CCc2ccc3ccccc3c2)cccc1OC`, the CC50 at 24 h was 35.8 µM in data set [2] and 85.7 µM in data set [5].
Taken in the same sequence, the figures for `COc1cc(CCc2ccccc2)cc(OC)c1OC` were more than 100 µM and more than 100 µM.
Regarding `CCN(CC)C(=O)c1c(/C=C/c2ccc3ccccc3c2)cccc1OC`, in data set [5], the CC50 at 24 h was 116 µM.
For the compound `Cc1cc(O)c(C(=O)O)c(CCc2ccc3ccccc3c2)c1`, the results for the MIC in data set [1], in data set [3] and in data set [4] were 128 µg/mL (≈ 418 µM), 64 µg/mL (≈ 209 µM) and 32 µg/mL (≈ 104 µM), respectively. For the same compound, the figures for the CC50 at 24 h in data set [2] and in data set [5] were 38 µM and 40 µM, respectively.
On the same counts, the results for `COc1cc(O)c(C(=O)O)c(C=Cc2ccc3ccccc3c2)c1` (mixture of isomers) are 128 µg/mL, 128 µg/mL, more than 128 µg/mL, 79 µM and 65 µM.
Taken in the same sequence, the figures for `COc1cc(O)c(C(=O)O)c(CCc2ccc3ccccc3c2)c1` were 128 µg/mL (≈ 397 µM), 64 µg/mL (≈ 199 µM), 64 µg/mL (≈ 199 µM), 71 µM and 65 µM.
Consider `COc1cc(/C=C\c2ccccc2)cc(OC)c1OC`, for which the CC50 at 24 h in data set [2] amounted to 20.2 µM; in data set [5], 36 µM.
Consider `CCN(CC)C(=O)c1c(/C=C\c2ccc3ccccc3c2)cccc1OC`, for which the CC50 at 24 h in data set [2] was 28 µM; in data set [5] it was 38.7 µM.
Consider `Oc1cc(CCc2ccc3ccccc3c2)cc(O)c1O`, for which the CC50 at 24 h in data set [2] and in data set [5] was more than 100 µM each time.

The MIC is the least concentration at which growth counts as inhibited. Usually CC50 stands for the concentration giving 50% cytotoxicity. A higher CC50 goes with better tolerance by the cells.
